Published values gathered from unrelated publications.
Target: Testis-specific serine/threonine-protein kinase 3 (TSSK3, Homo sapiens, UniProt Q96PN8)
One construct used (Q96PN8 1-268): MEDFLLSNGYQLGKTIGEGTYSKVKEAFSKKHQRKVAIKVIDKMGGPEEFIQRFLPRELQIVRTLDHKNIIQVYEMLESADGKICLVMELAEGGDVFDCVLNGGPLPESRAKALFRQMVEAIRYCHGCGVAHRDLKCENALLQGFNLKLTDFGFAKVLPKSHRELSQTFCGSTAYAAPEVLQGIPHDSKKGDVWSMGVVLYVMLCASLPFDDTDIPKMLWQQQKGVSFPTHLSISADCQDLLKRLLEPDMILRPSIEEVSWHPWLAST

Compound | observed | technique | tested at | remaining binding [%]
CN(C)c1ncc(F)c(-c2cnn3ncccc23)n1 | binding |  | 1 µM | 99
CC1=C(C#N)[C@@H](c2ccc3[nH]nc(C)c3c2)C(C#N)=C(c2ccc(Cl)cc2)N1 | cell-free assay | competition with immobilised ligand | 1 µM | 100
c1cncc(-c2cccc(Nc3nccc(NC4CCCCC4)n3)c2)c1 | binding | competition with immobilised ligand | 10 µM | 86
FC(F)(F)Oc1cccc(-c2cnc3ccc(-c4ccncc4)nn23)c1 | binding | competition with immobilised ligand | 5 µM | 91
CN(CCCC(F)(F)F)c1nccc(-c2cnn3ncccc23)n1 | binding |  | 1 µM | 85
O=C(c1ccc(Nc2nccc(-c3cc4ccccc4s3)n2)cc1)N1CCC(N2CCCC2)CC1 | binding | competition with immobilised ligand | 1 µM | 100
COc1ncc2cc3ccccc3nc2c1C#N | cell-free assay | competition with immobilised ligand | 5 µM | 90
O=C(NCCCN1CCOCC1)c1ccc(Nc2ncc(Cl)c(-c3ccc(Cl)s3)n2)cc1 | binding | competition with immobilised ligand | 1 µM | 100
F[C@@H]1CCN(c2nccc(-c3cnn4ncccc34)n2)C1 | binding |  | 1 µM | 100
C[C@H](c1ccc(F)cc1)N(Cc1cccc(C(=O)O)c1)C(=O)c1cnc2ccccc2c1 | cell-free assay | competition with immobilised ligand | 1 µM | 64
Cc1cnc(Nc2ccc(C(=O)N3CCC(N4CCCC4)CC3)cc2)nc1-c1cc2ccccc2s1 | binding | competition with immobilised ligand | 1 µM | 84
COc1cnc(Nc2cccc(S(N)(=O)=O)c2)nc1N1CCN(c2ccccc2)C(=O)C1 | binding | competition with immobilised ligand | 1 µM | 90
O=C(Nc1cnc(Oc2ccc(F)cc2)nc1)N1CCc2ncccc2[C@@H]1c1ccc(F)cc1 | cell-free assay | competition with immobilised ligand | 1 µM | 86
O=C(NCC1CCOCC1)c1n[nH]cc1NC(=O)c1c(F)cccc1F | binding | competition with immobilised ligand | 1 µM | 100
CCS(=O)(=O)c1cc2cc(C[C@](O)(CC(C)(C)c3ccc(F)cc3C(N)=O)C(F)(F)F)[nH]c2cn1 | cell-free assay | competition with immobilised ligand | 1 µM | 100
C[C@@H]1CCN(c2nccc(-c3cnn4ncccc34)n2)C1 | binding |  | 1 µM | 78
CN([C@@H]1CCc2c(CC(=O)O)c3cc(S(C)(=O)=O)ccc3n2C1)S(=O)(=O)c1ccc(F)cc1 | cell-free assay | competition with immobilised ligand | 1 µM | 100
CN(c1nccc(-c2cnn3ncccc23)n1)C1CC1 | binding |  | 1 µM | 99
O=C(Nc1ccc(Oc2ccc(F)cc2)cc1)N1CCc2ncccc2[C@H]1c1ccc(F)cc1 | cell-free assay | competition with immobilised ligand | 1 µM | 98
N[C@@H]1CCN(c2nccc(-c3cnn4ncccc34)n2)C1 | binding |  | 1 µM | 100
